{"source": "ChEMBL document CHEMBL1932985", "about": "“Identification of biaryl sulfone derivatives as antagonists of the histamine H₃ receptor: discovery of (R)-1-(2-(4'-(3-methoxypropylsulfonyl)biphenyl-4-yl)ethyl)-2-methylpyrrolidine (APD916)” (Bioorg Med Chem Lett, 2012)", "key": {"Histamine H3 receptor": {"molecular_target": "Histamine H3 receptor (Rattus norvegicus, UniProt Q9QYN8)", "sequence (Q9QYN8 whole entry)": "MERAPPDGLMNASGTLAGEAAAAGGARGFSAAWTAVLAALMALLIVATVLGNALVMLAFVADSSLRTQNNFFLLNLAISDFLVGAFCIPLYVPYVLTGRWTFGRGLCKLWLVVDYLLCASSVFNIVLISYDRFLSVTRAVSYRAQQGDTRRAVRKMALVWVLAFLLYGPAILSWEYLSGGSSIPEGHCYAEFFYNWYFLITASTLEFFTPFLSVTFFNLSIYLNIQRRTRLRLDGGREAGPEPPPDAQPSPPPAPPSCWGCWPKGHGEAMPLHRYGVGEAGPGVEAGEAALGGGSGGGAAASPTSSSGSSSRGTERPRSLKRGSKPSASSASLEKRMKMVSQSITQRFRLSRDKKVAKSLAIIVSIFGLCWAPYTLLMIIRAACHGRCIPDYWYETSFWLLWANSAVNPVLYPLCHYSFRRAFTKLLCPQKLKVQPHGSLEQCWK", "assay": "Displacement of N-[3H]-methylhistamine from histamine H3 receptor in rat cortex membranes", "type": "cell membranes, Membrane"}, "Rattus norvegicus [1]": {"system": "Rattus norvegicus", "assay": "Inhibition of RAMH-induced dipsogenia in po dosed Sprague-Dawley rat administered 30 mins prior to RAMH challenge measured up to 20 mins", "type": "functional", "details": "read-out: MED", "in_short": "(§1)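 Rats given compound orally 0.5 h (or, for duration of action, at selected times up to 6 h) before RAMH 10 mg/kg SC; water consumed over 20 min measured. Screening doses 1 or 0.3 mg/kg PO, also 0.1 mg/kg; duration study at 0.6 mg/kg PO. MED = minimum dose fully inhibiting drinking; means ± SEM.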"}, "hERG (KCNH2)": {"molecular_target": "hERG (KCNH2) (Homo sapiens, UniProt Q12809)", "sequence (Q12809 whole entry)": "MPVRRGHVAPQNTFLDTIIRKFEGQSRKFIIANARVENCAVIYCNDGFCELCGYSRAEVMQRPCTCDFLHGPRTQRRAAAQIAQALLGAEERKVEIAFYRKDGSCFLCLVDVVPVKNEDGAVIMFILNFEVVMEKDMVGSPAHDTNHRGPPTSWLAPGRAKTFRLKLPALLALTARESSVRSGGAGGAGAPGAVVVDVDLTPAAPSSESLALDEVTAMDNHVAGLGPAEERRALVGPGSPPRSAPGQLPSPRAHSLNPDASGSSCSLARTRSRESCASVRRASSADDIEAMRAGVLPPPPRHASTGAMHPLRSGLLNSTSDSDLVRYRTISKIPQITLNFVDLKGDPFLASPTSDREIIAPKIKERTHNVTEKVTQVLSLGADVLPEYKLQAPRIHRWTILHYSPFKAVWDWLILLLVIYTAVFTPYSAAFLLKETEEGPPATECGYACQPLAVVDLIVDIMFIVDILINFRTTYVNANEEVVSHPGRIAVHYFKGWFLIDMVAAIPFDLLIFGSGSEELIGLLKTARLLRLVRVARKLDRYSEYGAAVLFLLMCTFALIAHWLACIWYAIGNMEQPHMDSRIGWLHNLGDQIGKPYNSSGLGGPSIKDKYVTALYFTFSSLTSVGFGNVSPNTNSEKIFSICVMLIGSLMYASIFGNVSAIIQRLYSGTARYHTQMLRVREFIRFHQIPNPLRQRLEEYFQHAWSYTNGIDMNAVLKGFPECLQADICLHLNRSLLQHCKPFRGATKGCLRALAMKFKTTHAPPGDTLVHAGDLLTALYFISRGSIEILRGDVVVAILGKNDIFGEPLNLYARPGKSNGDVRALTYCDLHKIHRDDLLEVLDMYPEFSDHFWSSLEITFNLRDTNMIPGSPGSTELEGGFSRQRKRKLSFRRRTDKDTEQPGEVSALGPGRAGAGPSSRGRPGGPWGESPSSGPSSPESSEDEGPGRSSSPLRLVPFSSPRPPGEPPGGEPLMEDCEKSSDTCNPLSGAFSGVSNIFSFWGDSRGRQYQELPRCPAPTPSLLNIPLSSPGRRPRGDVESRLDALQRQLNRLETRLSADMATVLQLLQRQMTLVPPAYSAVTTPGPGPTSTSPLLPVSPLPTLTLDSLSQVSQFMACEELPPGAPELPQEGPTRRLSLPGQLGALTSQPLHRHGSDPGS", "assay": "Inhibition of human ERG at 3 uM by patch-clamp assay"}, "[2]": {"assay": "Solubility of the compound in water", "type": "physicochemical"}, "[3]": {"molecular_target": "Voltage-gated inwardly rectifying potassium channel KCNH2 (Homo sapiens, UniProt Q12809)", "sequence (Q12809 whole entry)": "as above", "assay": "Inhibition of human ERG by patch-clamp assay"}, "Rattus norvegicus [4]": {"system": "Rattus norvegicus", "assay": "Volume of distribution at steady state in Sprague-Dawley rat at 3 mg/kg, po and iv by LC-MS/MS analysis", "type": "ADME, organism-based", "parameters": "dose 3 mg/kg, route oral", "details": "in vivo", "in_short": "(§2)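 Rats were given the compound both IV and PO in a routine PK study. Tmax came from the PO arm and Vss from the IV arm.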"}, "[5]": {"assay": "Oral bioavailability in Sprague-Dawley rat at 3 mg/kg by LC-MS/MS analysis", "type": "ADME, organism-based", "details": "in vivo", "in_short": "(§3)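 Rat PK after IV and PO dosing; plasma Cmax, Tmax, IV half-life and Vss determined; oral bioavailability from AUCpo/AUCiv. Metabolite exposure determined after a 3 mg/kg PO parent dose.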"}, "[6]": {"assay": "Tmax in Sprague-Dawley rat at 3 mg/kg, po and iv by LC-MS/MS analysis", "type": "ADME, organism-based", "parameters": "dose 3 mg/kg, route oral", "details": "in vivo", "in_short": "as §2"}, "[7]": {"assay": "Cmax in Sprague-Dawley rat plasma at 3 mg/kg, po and iv by LC-MS/MS analysis", "type": "ADME, organism-based", "parameters": "dose 3 mg/kg, route oral", "in_short": "as §3"}, "[8]": {"assay": "Ratio of drug level in brain to plasma in Sprague-Dawley rat at 3 mg/kg, po and iv after 0.75 to 3 hrs by LC-MS/MS analysis", "type": "ADME, organism-based", "parameters": "dose 3 mg/kg, route oral", "details": "read-out: BPR", "in_short": "(§4)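 Brain (µg/mg) and plasma (µg/mL) levels were measured after oral dosing, with three rats per time point. The b/p ratio was the mean of the nine individual ratios.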"}, "[9]": {"assay": "Half life in Sprague-Dawley rat at 3 mg/kg, iv by LC-MS/MS analysis", "type": "ADME, organism-based", "parameters": "dose 3 mg/kg, route intravenous", "details": "in vivo", "in_short": "as §3"}, "Rattus norvegicus [10]": {"system": "Rattus norvegicus", "assay": "Tmax in Sprague-Dawley rat assessed as (R)-3-(4'-(2-(2-methylpyrrolidin-1-yl)ethyl)biphenyl-4-ylsulfonyl)propan-1-ol level at 3 mg/kg, po and iv by LC-MS/MS analysis", "type": "ADME, organism-based", "parameters": "dose 3 mg/kg, route oral", "details": "in vivo", "in_short": "(§5)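 Exposure to the hydroxylated metabolite was measured after the propyl parent was given to rats at 3 mg/kg PO. Brain (µg/mg) and plasma (µg/mL) levels were taken at 3 time points, and the ratio was the mean.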"}, "[11]": {"assay": "Ratio of (R)-3-(4'-(2-(2-methylpyrrolidin-1-yl)ethyl)biphenyl-4-ylsulfonyl)propan-1-ol level in brain to plasma in Sprague-Dawley rat at 3 mg/kg, po and iv after 0.75 to 3 hrs by LC-MS/MS analysis", "type": "ADME, organism-based", "parameters": "dose 3 mg/kg, route oral", "in_short": "as §5"}, "Plasma": {"system": "Plasma", "assay": "Cmax in Sprague-Dawley rat plasma assessed as (R)-3-(4'-(2-(2-methylpyrrolidin-1-yl)ethyl)biphenyl-4-ylsulfonyl)propan-1-ol level at 3 mg/kg, po and iv by LC-MS/MS analysis", "type": "ADME, organism-based", "parameters": "dose 3 mg/kg, route oral", "details": "in vivo", "in_short": "as §3"}, "[12]": {"assay": "Half life in Sprague-Dawley rat at 10 mg/kg, iv by LC-MS/MS analysis", "type": "ADME, organism-based", "parameters": "dose 10 mg/kg, route intravenous", "details": "in vivo", "in_short": "as §3"}, "[13]": {"assay": "Ratio of drug level in brain to plasma in Sprague-Dawley rat at 10 mg/kg, po and iv after 0.75 to 3 hrs by LC-MS/MS analysis", "type": "ADME, organism-based", "parameters": "dose 10 mg/kg, route oral", "details": "read-out: BPR", "in_short": "as §4"}, "[14]": {"assay": "Oral bioavailability in Sprague-Dawley rat at 10 mg/kg by LC-MS/MS analysis", "type": "ADME, organism-based", "details": "in vivo", "in_short": "as §3"}, "Rattus norvegicus [15]": {"system": "Rattus norvegicus", "assay": "Volume of distribution at steady state in Sprague-Dawley rat at 10 mg/kg, po and iv by LC-MS/MS analysis", "type": "ADME, organism-based", "parameters": "dose 10 mg/kg, route oral", "details": "in vivo", "in_short": "as §2"}, "[16]": {"assay": "Cmax in Sprague-Dawley rat plasma at 10 mg/kg, po and iv by LC-MS/MS analysis", "type": "ADME, organism-based", "parameters": "dose 10 mg/kg, route oral", "in_short": "as §3"}, "[17]": {"assay": "Tmax in Sprague-Dawley rat at 10 mg/kg, po and iv by LC-MS/MS analysis", "type": "ADME, organism-based", "parameters": "dose 10 mg/kg, route oral", "details": "in vivo", "in_short": "as §2"}, "Rattus norvegicus [18]": {"system": "Rattus norvegicus", "assay": "Inhibition of RAMH-induced dipsogenia in Sprague-Dawley rat at 0.6 mg/kg, po administered 30 mins prior to RAMH challenge measured up to 20 mins", "type": "functional, organism-based", "parameters": "dose 0.6 mg/kg", "in_short": "as §1"}, "Rattus norvegicus [19]": {"system": "Rattus norvegicus", "assay": "Inhibition of RAMH-induced dipsogenia in Sprague-Dawley rat at 0.6 mg/kg, po administered 1 hr prior to RAMH challenge measured up to 20 mins", "type": "functional, organism-based", "parameters": "dose 0.6 mg/kg", "in_short": "as §1"}, "Rattus norvegicus [20]": {"system": "Rattus norvegicus", "assay": "Inhibition of RAMH-induced dipsogenia in Sprague-Dawley rat at 0.1 mg/kg, po administered 30 mins prior to RAMH challenge measured up to 20 mins", "type": "functional, organism-based", "parameters": "dose 0.1 mg/kg", "in_short": "as §1"}}, "note": "Activity calls are given as the source filed them. No cut-off for these calls is given here."}
{"smiles": "C[C@@H]1CCCN1CCc1ccc(-c2ccc(S(=O)(=O)CC3CCOCC3)cc2)cc1", "values": [{"measurement": "Ki", "setting": "Histamine H3 receptor", "result": 0.17, "unit": "nM"}, {"measurement": "minimal effective dose", "setting": "Rattus norvegicus [1]", "result": 0.3, "unit": "mg/kg"}]}
{"smiles": "CCOCCS(=O)(=O)c1ccc(-c2ccc(CCN3CCC[C@H]3C)cc2)cc1", "values": [{"measurement": "inhibition at 3 µM", "setting": "hERG (KCNH2)", "result": 45, "unit": "%"}, {"measurement": "Ki", "setting": "Histamine H3 receptor", "result": 1, "unit": "nM"}, {"measurement": "minimal effective dose", "setting": "Rattus norvegicus [1]", "result": 0.3, "unit": "mg/kg"}]}
{"smiles": "C[C@@H]1CCCN1CCc1ccc(-c2ccc(S(=O)(=O)CC3CCCCO3)cc2)cc1", "note": "(stereo not given in full)", "values": [{"measurement": "Ki", "setting": "Histamine H3 receptor", "result": 0.2, "unit": "nM"}]}
{"smiles": "COCCCS(=O)(=O)c1ccc(-c2ccc(CCN3CCC[C@H]3C)cc2)cc1.O=C(O)CC(O)(CC(=O)O)C(=O)O", "values": [{"measurement": "solubility", "setting": "[2]", "result": "> 150", "unit": "mg/mL"}]}
{"smiles": "C[C@@H]1CCCN1CCc1ccc(-c2ccc(S(=O)(=O)CCCO)cc2)cc1", "values": [{"measurement": "IC50", "setting": "[3]", "result": "> 30000", "unit": "nM"}, {"measurement": "Ki", "setting": "Histamine H3 receptor", "result": 0.8, "unit": "nM"}, {"measurement": "minimal effective dose", "setting": "Rattus norvegicus [1]", "result": 1, "unit": "mg/kg"}]}
{"smiles": "CCS(=O)(=O)c1ccc(-c2ccc(CCN3CCC[C@H]3C)cc2)cc1", "values": [{"measurement": "Vdss", "setting": "Rattus norvegicus [4]", "result": 14.3, "unit": "L/kg"}, {"measurement": "bioavailability", "setting": "[5]", "result": 46, "unit": "%"}, {"measurement": "Tmax", "setting": "[6]", "result": 0.3, "unit": "h"}, {"measurement": "Cmax", "setting": "[7]", "result": 57, "unit": "ng/mL"}, {"measurement": "Ki", "setting": "Histamine H3 receptor", "result": 0.9, "unit": "nM"}, {"measurement": "Kp", "setting": "[8]", "result": 1.75}, {"measurement": "half-life", "setting": "[9]", "result": 1.4, "unit": "h"}, {"measurement": "minimal effective dose", "setting": "Rattus norvegicus [1]", "result": 0.3, "unit": "mg/kg"}]}
{"smiles": "CCCS(=O)(=O)c1ccc(-c2ccc(CCN3CCC[C@H]3C)cc2)cc1", "values": [{"measurement": "Vdss", "setting": "Rattus norvegicus [4]", "result": 5.9, "unit": "L/kg"}, {"measurement": "Tmax", "setting": "Rattus norvegicus [10]", "result": 3, "unit": "h"}, {"measurement": "bioavailability", "setting": "[5]", "result": "< 0.1", "unit": "%"}, {"measurement": "BPR", "setting": "[11]", "result": 0.7}, {"measurement": "Cmax", "setting": "Plasma", "result": 449, "unit": "ng/mL"}, {"measurement": "Tmax", "setting": "[6]", "result": 0.1, "unit": "h"}, {"measurement": "Cmax", "setting": "[7]", "result": 6, "unit": "ng/mL"}, {"measurement": "Ki", "setting": "Histamine H3 receptor", "result": 0.6, "unit": "nM"}, {"measurement": "half-life", "setting": "[9]", "result": 0.3, "unit": "h"}, {"measurement": "minimal effective dose", "setting": "Rattus norvegicus [1]", "result": 0.3, "unit": "mg/kg"}]}
{"smiles": "COCS(=O)(=O)c1ccc(-c2ccc(CCN3CCC[C@H]3C)cc2)cc1", "values": [{"measurement": "Ki", "setting": "Histamine H3 receptor", "result": 2.44, "unit": "nM"}]}
{"smiles": "C[C@@H]1CCCN1CCc1ccc(-c2ccc(S(C)(=O)=O)cc2)cc1", "values": [{"measurement": "half-life", "setting": "[12]", "result": 3.6, "unit": "h"}, {"measurement": "Kp", "setting": "[13]", "result": 3.03}, {"measurement": "bioavailability", "setting": "[14]", "result": 100, "unit": "%"}, {"measurement": "Vdss", "setting": "Rattus norvegicus [15]", "result": 19.8, "unit": "L/kg"}, {"measurement": "Cmax", "setting": "[16]", "result": 218, "unit": "ng/mL"}, {"measurement": "Ki", "setting": "Histamine H3 receptor", "result": 1.3, "unit": "nM"}, {"measurement": "Tmax", "setting": "[17]", "result": 4, "unit": "h"}, {"measurement": "minimal effective dose", "setting": "Rattus norvegicus [1]", "result": 0.3, "unit": "mg/kg"}]}
{"smiles": "COCCS(=O)(=O)c1ccc(-c2ccc(CCN3CCC[C@H]3C)cc2)cc1", "values": [{"measurement": "inhibition", "setting": "Rattus norvegicus [18]", "result": "Active"}, {"measurement": "inhibition", "setting": "Rattus norvegicus [19]", "result": "Active"}, {"measurement": "inhibition", "setting": "Rattus norvegicus [20]", "result": "inactive"}]}
